According to the EternaBench riboswitch data:

Test system: MS2 coat protein
Test: apparent Kd, MS2 coat protein; higher = weaker binding; RNA-MaP array; FMN 200 µM where present
Method in brief: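 Designs were transcribed by stalled E. coli RNA polymerase on Illumina sequencing-chip clusters. They were titrated with SNAP-549-labelled MS2 coat protein from 0.7 or 1.5 nM, doubling to 3 µM, without and then with constant ligand. Buffer: 100 mM Tris-HCl pH 7.5, 80 mM KCl, 4 mM MgCl2, BSA, DTT, yeast tRNA, Tween-20. Green signal was normalised to red-channel RNA signal and control-cluster median Fmax. Apparent Kd is the median of filtered per-cluster binding-curve fits.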

[1] = designed as: OFF switch for flavin mononucleotide, no ligand
[2] = ligand present: flavin mononucleotide, designed as: OFF switch for flavin mononucleotide
[3] = designed as: ON switch for flavin mononucleotide, no ligand
[4] = ligand present: flavin mononucleotide, designed as: ON switch for flavin mononucleotide

Sequence | apparent Kd [1] | apparent Kd [2] | apparent Kd [3] | apparent Kd [4]
GUAAUUAAUGUAGGAUAUGCAAGGCGAACCUAAGCAGAAGGACAUGAGGAUCACCCAUGUAUUGCGGUCUGCGUUCAGAUCGCU | 19.5 nM | 49.5 nM |  | 
AGUAUGCGGCAGGAUAUCCAUCCGCGAAAAGGUGGAGAAGGGCUGACAUGAGGAUCACCCAUGUGCGUCUUGUA | 29.7 nM | 31 nM |  | 
GCUAUCGGGUGAGGAUAUAUGAUUGUGAUUAAAAUAGAAGGCAUCUCAGAAGACAUGAGGAUCACCCAUGUAGUUAAGAUGGCA |  |  | 34.1 nM | 22.7 nM
AGAAAGGCAGGAUAUACAUGAGGAUCACCCAUGUUAAGAAAGUGCGAAAGCACAAGAAGUAGAAGGGCCAAGAA | 23 nM | 21.6 nM |  | 
GACACUAGUGUUAGGAUAUGUGUGAGGGACCGCAAACAGAAGGAACAUGAGGAUCACCCAUGUGAUGGUUCUGA | 21.5 nM | 20.4 nM |  | 
AUUUUGCUCGCAGGAUAUCAGGAAAUGUUGAUCUUCUGUAUCUCCUACAUGAGGAUCACCCAUGUUGAGAAGGGCGAUGGCAAU | 106 nM | 358 nM |  | 
CGCUUCUUAGUCAGGAUAUUGUCUGCACAGGGUAGUAAGAAGGGACAUGAGGAUCACCCAUGUAUAACGGUACC | 51.8 nM | 49.1 nM |  | 
GUCAGCUCGUGAGGAUAUACAUGUGCUGGAGACAGCAUUAUAUUUUUCACAUGAGGAUCACCCAUGUAGAAGGCACGAGCUGAU | 16.5 nM | 27.4 nM |  | 
UAUUAAUACAUAUACAUGAGGAUCACCCAUGUCAAAAGACAUGAGGAUAUGGAUCCUAAUUGGAUCCAGAAGGCAUGAAUAAUU |  |  | 347 nM | 17.6 nM
GUGUAGAUAGGAUAUGCGUGAGUCUAGCGAAGCUAGAUUCUACAUGAGGAUCACCCAUGUAGAAGGGUCUACAC | 17.2 nM | 18.5 nM |  | 
AUUAGUAUCUAGGAUAUCUAGUACAUAGUAUCUAGAGAAGGAGAUACAUGAGGAUCACCCAUGUUCUGUGUUCU | 27.2 nM | 64.5 nM |  | 
AAGUCGACGGUGAGGAUAUUGGUUGAACGACAGAUUAAGAAGGUACAUGAGGAUCACCCAUGUGGGUAACGUCG | 100 nM | 83 nM |  | 
GGUCCUUCUGUUAGGAUAUGCUUUGGGCUUCCGCAGUAGAAGGAACAUGAGGAUCACCCAUGUCCGAUGCCGUA | 65.3 nM | 84.4 nM |  | 
GCGACGCGGGAAGGAUAUCCGCUCAGGAGUGUCUCAUGCUAACAUGAGGAUCACCCAUGUUGUCCGGAGAAGGUCCUGUCAGGC | 152 nM | 288 nM |  | 
GGUACCAACACAGGAUAUGCUAUCCUUUGGGUAGCAGAAGGGUGAAACAUGAGGAUCACCCAUGUGGUGCCACCCGGUGACGGG |  |  | 1180 nM | 89.2 nM
GGGUACAUCGGAGGAUAUCAUGUGUAAACAUGAGGAUCACCCAUGUCGUACGAGAGUACGGAGAUUGAGAAGGCCGAUGUACCG |  |  | 86.7 nM | 16.6 nM
GUGGCAUGAGGAUAUCGAGGUUAGUACAUGAGGAUCACCCAUGUUAUCCAGGUGUCGGUUCGAGAAGGCAUGGCAC | 326 nM | 302 nM |  | 
AAACGUAGAGGAUAUACAUAAGUAUUACGAAAGUAAUACAAACAUGAGGAUCACCCAUGUAGAAGGCUACGAAA | 25.4 nM | 35.3 nM |  | 
ACAGUAUAUGUAGGAUAUCAUUGGCCAGGUAGGUGAGAAGGGCAUAGUACAUGAGGAUCACCCAUGUGUUGGUCCUCGCAGAAA | 392 nM | 233 nM |  | 

Sequence | apparent Kd [1] | apparent Kd [2] | apparent Kd [3] | apparent Kd [4]
GGCGGCGCGGGCCACCGCAGGACCAGAAGGACAUGAGGAUCACCCAUGUAGCAGAACAGGGCGGUGUAGGAUAUGGCAGGCUCG | 24.9 nM | 45.8 nM |  | 
GUGAAACAUGAGGAUCACCCAUGUGAGGAUAUGUUUUAGUACUGCUGACAGUACAUCUAUAGAAGGCACAAUGG | 34.8 nM | 54.8 nM |  | 
UGAUAGCACAGAGGAUAUGCGUAGUGUUAUCUCUACAUGAGGAUCACCCAUGUAGAAGGCUGUGCUAUCUAAGUCGGAAACGAC | 5.95 nM | 9.9 nM |  | 
CGCGAAUUACAGAAGGGACAAGGGAUAAAACCCAGGUCUUGCAGUAGACAUGAGGAUCACCCAUGUCAGGAUAUGUAGAGAGUU | 17.2 nM | 95.5 nM |  | 
GGAGCCCAGUCAGGAUAUGUAACGCUUAGGCUGUUACAUGAGGAUCACCCAUGUUUCACCGUGAAACAGAAGGGACAUUUGGCU |  |  | 382 nM | 122 nM
CGGAUUAUGUGAGGAUAUAAUCGUUUCCAUUGAUUAGAAGGCACAUGAGGAUCACCCAUGUGGCAUGUAAUGCCAUGUGACGCU | 442 nM | 41.3 nM |  | 
UCAUACAUGACAUGACAUGACAUGAGGAUCACCCAUGUUUACAAGGAUAUGUUGAUGAAACAUCAACAGAAGGUGUAUUGGACU | 51.8 nM | 172 nM |  | 
CUUUAGUCAGGAUAUACAUGAGGAUCACCCAUGUAAAAUUUUAAUUUAAUUUUAAGGUGUAGAAGGGACCACCC | 33.4 nM | 29.3 nM |  | 
ACAUAAAUUCGAGGAUAUCGGUGAUAAAGAAGACGAGAAGGCGAUUUAAGAUAUAUGGUUAAAGACAUGAGGAUCACCCAUGUA |  |  | 32.1 nM | 29.7 nM
GGACGACACAUGAACAUGAGGAUCACCCAUGUAAAUUCUCAUGAGGAUAUGGAUCCUAAUUGGAUCCAGAAGGCGUGGUCGUCC |  |  | 961 nM | 507 nM
AUUUAGUCAGGAUAUACAUGAGGAUCACCCAUGUAAACUUUUAGUUUAAUUUGAAUGUGUAGAAGGGACAUUUU | 28.8 nM | 29.8 nM |  | 
GACAUGAGGAUCACCCAUGUCCAACCAGAAGGCCAGGAAUCGGACCCGAGUAUCGGGUUCGAGAUGGAGGAUAUGGGCGCCGAA |  |  | 75.1 nM | 33.7 nM
GCAUUUCAGUAAGGAUAUAUAAACAUGACGAUACAUGAGGAUCACCCAUGUGUAGAAGGUACUAAUACAUAUAAUGCAAUGGUC | 26.6 nM | 21.1 nM |  | 
AAUUUGUGAAAAUUACAUGAGGAUCACCCAUGUUAGGGAAUGCAGGAUAUGUGGAAUAUUAUUUAACAGAAGGGCAAUAAUUUU |  |  | 56.3 nM | 41.6 nM
UAGUUAUUCACAGGAUAUCGCCUCUUAUUACAUGAGGAUCACCCAUGUUUAUUUUGUUACAUGUUCGAGAAGGGUGUAGCCGUU | 345 nM | 375 nM |  | 
UAUAUGUCAGGAUAUCGAUUGGAAUGGAAUUUAGUUUUGGUCGAGAAGGGACAUGAGGAUCACCCAUGUUCCUC | 30.9 nM | 134 nM |  | 
AGACAUGUCCGAGGAUAUCUGGAAACAUUUUCAAGAGAAGGCGGACAUGAGGAUCACCCAUGUCUCUCCUCAUCAAAUCCAAGU | 7.98 nM | 44.6 nM |  | 
GUGUACAGAGGAUAUACAUGAGCAUGGAAACAUGCAUCCUCACAUGAGGAUCACCCAUGUAGAAGGCUGUACAC | 26.6 nM | 31.6 nM |  | 
AUUAUGUUAGGAUAUGCUUAUGGUGGAUAGUCCGAUAUGAUGCAGAAGGGACAUGAGGAUCACCCAUGUACUGA | 27.3 nM | 29.5 nM |  | 

Sequence | apparent Kd [1] | apparent Kd [2] | apparent Kd [3] | apparent Kd [4]
AGUGCGUAUGUGAGGAUAUGCUGGUCCUUGGAUCAGCAGAAGGCACAUGAGGAUCACCCAUGUGGUGUCGUACC | 209 nM | 36.4 nM |  | 
GCGCUUAUACAGAAGGCCAUAUACAUGAGGAUCACCCAUGUUACAUGGUGGAGGAUAUGUUAUUAAUUACAGGUAGAUGAGCGC |  |  | 4.61 nM | 4.42 nM
AAGGAUAGAGGAUAUAUAUAGAUACAGAUUCAUGUAGAACUACAUGAGGAUCACCCAUGUAGAAGGCUAUCCUA | 15.7 nM | 60.4 nM |  | 
CUUCGACAUGAGGAUCACCCAUGUCAGGAUAUUGUGUAUCGGGUUUUUUACGGAUAGGCAAGAAGGGAUGUGUG | 35.6 nM | 34.2 nM |  | 
UCAAGUAUGUAGGAUAUCGAUGUCCUCGGACAUCGAGAAGGACGUACAUGAGGAUCACCCAUGUAACUUGCAUG | 63.8 nM | 84.9 nM |  | 
UUUAUGUGAGGAUAUAGUACUCCUUCUAUUAUUUUUGAGUACUAGAAGGCACAUGAGGAUCACCCAUGUAGUAC | 22.5 nM | 48.6 nM |  | 
AGCUGUGGCCGAGGAUAUCUAAACCUCGAAAACGAAAUAUAAUCGAACAUGAGGAUCACCCAUGUAGAGAAGGCGGUCUCAGCA | 69.6 nM | 211 nM |  | 
AAUGAUUGAUUCCACUUAUACAUGAGGAUCACCCAUGUUAUCGAGGAUAUGCAUUAGAGUGUUUAGCAGAAGGCGAUGUAAUUG | 7.82 nM | 25 nM |  | 
CAGAGGAUGUAAGGAUAUCGUCAGGAAUACUGACGAGAAGGUACAUGAGGAUCACCCAUGUAUAUGAAAGAUAAUAAACCUCUG | 14.4 nM | 17.2 nM |  | 
GAAUACACCCGACGGGUGUCCGGCAAGGAUAUGAUGAGGGCGAUGCUACAUGAGGAUCACCCAUGUCAGAAGGUGCCCUCCAGG | 6.59 nM | 7.19 nM |  | 
AUUUGAAUGUCAGGAUAUGGUAGAUUAUUCUUAUCAGAAGGGAUAAUUAUACUCAAGUACAUGAGGAUCACCCAUGUUAAAUCA |  |  | 12 nM | 12.6 nM
AGAAAACGAGGAUAUACGUGCAUAUUCUCGCCCAAUGGGCAACAUGAGGAUCACCCAUGUAGAAGGCGUAAAGA | 37.4 nM | 71.7 nM |  | 
AAUAACAGAGGAUAUACUGUUUUAUGUGUUUGUUAUUUUGAACAUGAGGAUCACCCAUGUAGAAGGCUGAAUAA | 24.6 nM | 22.1 nM |  | 
GGCAUGUGAGGAUAUCUGAUGUCUAACUUCGGUUAGACAUCAGAGAAGGCACAUGAGGAUCACCCAUGUCUGCC | 68.4 nM | 79.8 nM |  | 
AUCAUGCUCAAGAAGGACAUGAGGAUCACCCAUGUAGGAUAUUGGGCGGUCACCUCUAGCUUGUGUGUAUCUGAAUACUCCAGG |  |  | 21.1 nM | 7.17 nM
AAGACUAGAGGAUAUACAUGAGGAUCACCCAUGUAACUGUCAGGUGACUGACGGAAAUGUAGAAGGCUAGUCAA | 16.2 nM | 37.9 nM |  | 
UCCCGGGUGCAGAAGGGAUAGGCCUAUUUUCGUGGUAUCCAAACCUAACAUGAGGAUCACCCAUGUCAGGAUAUGCCCACGGGA | 4.87 nM | 5.29 nM |  | 
GCCAUCACAUGAGGAUAUGGCACCGUUUCGGUGCCAGAAGGCAUGUCAUAAGACAUGAGGAUCACCCAUGUAGUUAAGAUGGCA |  |  |  | 55.4 nM
